Source: PubChem (Broad Institute)
Compounds with a hit are over-represented: about 5.8% of the library has one in this group of screens.
Tcruzi prolif = inhibitors of T. cruzi proliferation | T. cruzi beta-gal in NIH3T3, GalScreen luminescence, 90 h | inhibition, % at 8.34 µM | 77,000 compounds, 5.9% hits;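 active = mean inhibition above about 93%, with at least 55% of replicates each passing it, limit read from the data, passing the limit was not always enough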
GASC1 inh = inhibitors of human demethylase GASC-1 KDM4C. Q9H3R0. GST-KDM4C 2-372, H3K9me3 peptide, LANCE TR-FRET. inhibition, % at 12.5 µM. 96,000 compounds, 0.15% hits;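 active = mean replicate inhibition above about 25%, with at least 55% of replicates also reaching it, limit read from the data, passing the limit was not always enough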
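material = GST-tagged GASC-1 (JMJD2C) catalytic fragment, aa 2-372 | amount = enzyme final amount 10 nM | medium = HEPES buffer, pH 7.5, plus ascorbate | also added = H3K9me3 peptide substrate, Fe(II), 2-oxoglutarate | dosing = single dose | times = 30 min demethylation and 1 h detection at room temperature | detection = LANCE TR-FRET | read-out basis = Fall in 671/618 emission ratio as inhibition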
IDH1 R132H inh = inhibitors of human IDH1 R132H. O75874. IDH1 R132H reductase, diaphorase/resazurin fluorescence, 60 min. inhibition, % at 10 µM. 70,000 compounds, 0.18% hits; in the data active = inhibition above about 34%;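 also: 0% = DMSO and 100% = no enzyme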
Target sequence (O75874 whole entry R132H): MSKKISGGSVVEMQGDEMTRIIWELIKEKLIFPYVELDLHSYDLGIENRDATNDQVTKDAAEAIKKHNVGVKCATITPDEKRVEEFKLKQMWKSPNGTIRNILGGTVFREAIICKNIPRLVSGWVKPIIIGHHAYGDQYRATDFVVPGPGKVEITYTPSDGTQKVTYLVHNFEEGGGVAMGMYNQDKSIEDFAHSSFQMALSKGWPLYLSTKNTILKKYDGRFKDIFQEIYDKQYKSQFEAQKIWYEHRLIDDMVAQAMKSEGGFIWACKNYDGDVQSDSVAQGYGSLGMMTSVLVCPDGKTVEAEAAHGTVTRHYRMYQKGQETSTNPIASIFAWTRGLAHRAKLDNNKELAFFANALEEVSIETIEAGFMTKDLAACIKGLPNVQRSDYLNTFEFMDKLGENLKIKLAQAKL
Pf Dd2 inh = inhibitors of Plasmodium falciparum Dd2 growth; P. falciparum Dd2 growth, SYBR Green, 72 h; stronger effect = lower value; activity change, % at 10 µM; 94,000 compounds, 2.3% hits; AID 1159554; in the data active = activity change below about -80%
* hit, by the source's call; · = no result shown; ! = a repeat was not active.

SMILES	Tcruzi prolif	GASC1 inh	IDH1 R132H inh	Pf Dd2 inh
Cc1ccc(S(=O)(=O)N(C)C[C@@H]2Oc3c(NC(=O)c4nc5ccccc5s4)cccc3C(=O)N([C@@H](C)CO)C[C@H]2C)cc1	68	2	1	-85*
[N-]=[N+]=Nc1ccccc1C[C@]1(C(=O)N2CCOCC2)N=C(c2ccc(OCCCO)cc2)O[C@H]1c1ccccc1	·	·	0	·
CCCNC(=O)N1[C@H](C#N)[C@H](c2ccc(C#Cc3ccc(F)cc3)cc2)[C@H]1CO	93	0	·	-86*
COc1ccc(CN(C)C[C@H]2Oc3ccc(NS(=O)(=O)c4ccc(C)cc4)cc3CC(=O)N([C@@H](C)CO)C[C@H]2C)cc1	·	1	2	18
C[C@@H]1CN([C@@H](C)CO)C(=O)c2cc(NC(=O)Nc3cccc4ccccc34)ccc2O[C@@H](C)CCCCO[C@@H]1CN(C)S(=O)(=O)c1cccs1	-8	0	1	-90*
C[C@@H]1CN([C@H](C)CO)C(=O)c2cc(NC(=O)Nc3cccc4ccccc34)ccc2O[C@@H](C)CCCCO[C@H]1CN(C)Cc1ccc(Cl)c(Cl)c1	·	0	1	-70
CC(C)CC#Cc1ccc2c(c1)O[C@H](CN(C)C(=O)c1ccccc1)[C@@H](C)CN([C@H](C)CO)S2(=O)=O	·	-2	2	-57
C[C@@H]1CCCCO[C@@H](CN(C)Cc2ccc(C(=O)Nc3ccccc3N)cc2)[C@@H](C)CN([C@H](C)CO)C(=O)c2cc(NC(=O)Nc3ccc(C(F)(F)F)cc3)ccc2O1	·	1	0	-83*
COc1ccc(S(=O)(=O)Nc2ccc3c(c2)C(=O)N([C@H](C)CO)C[C@H](C)[C@@H](CN(C)C(=O)Nc2cccc4ccccc24)OCCCC[C@@H](C)O3)cc1	40	1	·	-58
CCCC#Cc1ccc2c(c1)O[C@H](CN(C)C(=O)Nc1ccc(OC)cc1)[C@H](C)CN([C@H](C)CO)S2(=O)=O	83	0	-3	-87*
C[C@H](CO)N1C[C@H](C)[C@H](CN(C)Cc2ccc(-c3ccccc3)cc2)Oc2ccc(NC(=O)CCCCCC(=O)Nc3ccccc3N)cc2CC1=O	36	·	0	-83*
C[C@@H]1CN([C@H](C)CO)C(=O)Cc2cc(NC(=O)CCCN(C)C)ccc2O[C@H]1CN(C)Cc1ccc(-c2ccccc2)cc1	·	·	1	-4
COc1ccc(S(=O)(=O)N(C)C[C@H]2Oc3c(NC(=O)Nc4ccccc4)cccc3C(=O)N([C@@H](C)CO)C[C@H]2C)cc1	47	2	1	-90*
C[C@@H]1CN([C@H](C)CO)C(=O)c2cc(/C=C/c3ccccc3)cnc2O[C@@H]1CN(C)S(=O)(=O)c1ccccc1F	84	-4	2	-41
C[C@H]1CN([C@@H](C)CO)C(=O)c2cccc(NC(=O)CCCCCC(=O)Nc3ccccc3N)c2O[C@@H]1CN(C)Cc1ccc(Oc2ccccc2)cc1	·	0	0	-82*
C[C@H](CO)N1C[C@H](C)[C@H](CN(C)S(=O)(=O)c2ccc(C(F)(F)F)cc2)OCc2ccccc2-c2ccccc2C1=O	93	-1	-5	-85*
N#C[C@H]1[C@@H](c2ccc(C#CC3CCCCC3)cc2)[C@H](CO)N1C(=O)Nc1ccc(F)cc1	·	1	·	-52
C[C@@H]1CN([C@H](C)CO)C(=O)c2cc(C#C[C@@H](C)O)cnc2O[C@H]1CN(C)CC1CCOCC1	·	1	·	-64
OC[C@@H]1[C@H](c2ccccc2)C2(CN(Cc3ccccc3)C2)N1Cc1ccncc1	·	2	·	-53
C[C@@H]1CN([C@@H](C)CO)C(=O)c2cc(NS(=O)(=O)c3cccs3)ccc2O[C@@H](C)CCCCO[C@H]1CN(C)C(=O)Nc1ccc(F)cc1	68	-1	3	-81*
CCCN(C)C[C@H]1OCCCC[C@@H](C)Oc2ccc(NC(=O)c3ccncc3)cc2C(=O)N([C@@H](C)CO)C[C@H]1C	52	-1	·	-88*
C[C@H]1CN([C@@H](C)CO)C(=O)c2cccc(NS(=O)(=O)c3cn(C)cn3)c2O[C@H]1CN(C)C(=O)Nc1ccc(C(F)(F)F)cc1	-90	5	-6	-85*
N#C[C@H]1[C@@H](c2ccccc2-c2ccccc2F)[C@@H](CO)N1C(=O)C1CCOCC1	·	1	·	-95*
C[C@@H]1CN([C@@H](C)CO)C(=O)c2cc(NC(=O)C3CCCCC3)ccc2O[C@@H](C)CCCCO[C@H]1CN(C)S(=O)(=O)c1ccc(Cl)cc1	87	·	·	-83*
C[C@@H]1CN([C@H](C)CO)C(=O)c2cccc(NS(=O)(=O)c3ccccc3)c2O[C@@H]1CN(C)Cc1ccc(-c2ccccc2)cc1	64	-1	·	-4
SMILES	Tcruzi prolif	GASC1 inh	IDH1 R132H inh	Pf Dd2 inh
COc1ccc(CN(C)C[C@H]2OCCCC[C@@H](C)Oc3ccc(NC(=O)Nc4ccc(C(F)(F)F)cc4)cc3C(=O)N([C@H](C)CO)C[C@@H]2C)cc1	75	·	·	-66
C[C@H](CO)N1C[C@H](C)[C@@H](CN(C)Cc2ccc(C(=O)O)cc2)Oc2c(NC(=O)Nc3ccccc3)cccc2C1=O	·	1	·	-3
COc1ccc2c3c([nH]c2c1)[C@@H](CO)N(Cc1cccc(F)c1)CC31CCN(CC2CC2)CC1	·	0	·	-80*
CO[C@@H]1CC[C@@H]2CCOc3c(C#N)cccc3C(=O)N(C)CC3(CCCCC3)CC(=O)N(C)C[C@H]1O2	21	1	0	-13
C[C@@H]1CCCCO[C@H](CN(C)Cc2ccc(C(F)(F)F)cc2)[C@@H](C)CN([C@H](C)CO)C(=O)c2cc(NC(=O)Nc3ccc4c(c3)OCO4)ccc2O1	80	-1	1	33
C[C@@H]1CN([C@H](C)CO)C(=O)c2cccc(NS(=O)(=O)c3ccc(Cl)cc3)c2O[C@@H]1CN(C)Cc1ccc(C(=O)Nc2ccccc2N)cc1	93	-3	0	-87*
Cc1noc(C)c1S(=O)(=O)Nc1ccc2c(c1)C(=O)N([C@H](C)CO)C[C@@H](C)[C@@H](CN(C)C(=O)Nc1cccc3ccccc13)OCCCC[C@@H](C)O2	83	-3	·	-88*
C[C@H]1CN([C@@H](C)CO)C(=O)c2cc(C#Cc3ccncc3)cnc2O[C@@H]1CN(C)Cc1ccncc1	68	1	37*	-19
CO[C@H]1CN(C)C(=O)c2ccc(NC(=O)Nc3ccccc3Cl)cc2OC[C@H](C)NC[C@@H]1C	·	-2	·	-49
C[C@H]1CN([C@@H](C)CO)S(=O)(=O)c2ccc(C#Cc3ccncc3)cc2O[C@H]1CN(C)S(=O)(=O)c1ccccc1	70	-13	1	-40
COc1ccc(NC(=O)Nc2ccc3c(c2)C(=O)N([C@@H](C)CO)C[C@@H](C)[C@@H](CN(C)S(=O)(=O)c2ccccc2)OCCCC[C@H](C)O3)cc1	11	0	1	0
COCC(=O)N1[C@H](CO)[C@@H](c2ccc(-c3cccnc3)cc2)[C@@H]1C#N	23	0	·	19
C[C@@H]1CN([C@H](C)CO)C(=O)c2cc(C3=CCCCC3)cnc2O[C@H]1CN(C)C(=O)Cc1ccccc1	84	0	0	-20
C[C@@H]1CCCCO[C@@H](CN(C)S(=O)(=O)c2ccc(F)cc2)[C@@H](C)CN([C@H](C)CO)C(=O)c2cc(NS(=O)(=O)c3ccc(F)cc3)ccc2O1	49	0	·	-47
C[C@@H]1CN([C@H](C)CO)C(=O)c2cc(NC(=O)Nc3ccccc3)ccc2O[C@@H](C)CCCCO[C@@H]1CN(C)Cc1ccccc1	·	-1	2	-82*
C[C@@H]1CN([C@@H](C)CO)C(=O)Cc2cc(NC(=O)Nc3ccccc3)ccc2O[C@H]1CN(C)Cc1ccc(Oc2ccccc2)cc1	72	1	1	-87*
